{
  "source": "paper PMC3351161",
  "about": "(Nucleic Acids Research, 2012)",
  "key": {"[1]": {"test_system": "Mdc1–FHA domain", "assay": "Detection of proposed partners in Mdc1–FHA pull-down / co-immunoprecipitation", "format": "binding, human", "conditions": "for detection in fraction pulled down by Mdc1–FHA domain: mass spectrometry; for detection by western blot in Mdc1–FHA pull-down / co-IP: U2OS, 10 Gy IR or untreated"}, "[2]": {"test_system": "Strep-tagged Mdc1–FHA domain (amino acids 1–154)", "assay": "SILAC pull-down of Mdc1–FHA interaction partners, −IR versus +IR", "format": "binding, human", "conditions": "10 Gy IR", "method_in_brief": "(§1)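 U2OS cells stably carry a doxycycline-inducible, C-terminally Strep-tagged FHA domain (aa 1–154) or empty plasmid. They are SILAC-labelled (Lys0/Arg0, Lys4/Arg6, Lys8/Arg10) in dialyzed FBS, induced 16 h, then given 10 Gy IR for 30 min. Lysis in pH 7.5 Tris/NP-40 buffer with phosphatase and protease inhibitors, Strep-Tactin capture, pooled eluates on 4–20% SDS-PAGE, in-gel trypsin digestion. Analysis by nano-LC Orbitrap Velos MS and MaxQuant (FDR <1%). Read-out is normalized log2 SILAC ratios; 1:1:1 ratios count as background binders.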"}, "[3]": {"test_system": "Mdc1–FHA WT and T4A mutant domains", "assay": "SILAC pull-down, wild-type versus T4A Mdc1–FHA domain after IR", "format": "binding, human", "conditions": "IR-treated cells", "method_in_brief": "as §1"}, "[4]": {"test_system": "immunoprecipitated human ATM", "assay": "In vitro ATM kinase assay of recombinant Mdc1 fragments", "format": "biochemical", "conditions": "0.5 mM ATP, γ-[32P]ATP, 30 min at 30°C, autoradiography"}, "[5]": {"test_system": "Myc-tagged Mdc1 (1–800)", "assay": "Co-immunoprecipitation of Flag- and Myc-tagged Mdc1", "format": "cell-based, human", "conditions": "transiently transfected 293T cells, anti-Flag IP, anti-Myc immunoblot", "method_in_brief": "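Human Mdc1 residues 1–800, C-terminally tagged with HA/FLAG or Myc, in a pcDNA3.1(+) vector. HEK 293T cells grown in D-MEM with 10% FCS and streptomycin/penicillin (100 U/ml). Transfected with FuGene 6 or calcium phosphate. Immunoprecipitation on anti-FLAG M2 affinity gel; Myc-tagged partner detected by immunoblot with rabbit polyclonal c-Myc antibody.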"}, "[6]": {"test_system": "Mdc1 Thr-4 / Thr-98 phosphorylation", "assay": "MS quantitation of Mdc1–FHA phosphorylation site occupancy", "format": "cell-based, human"}},
  "data": [
    {"molecule": "ATM: ataxia telangiectasia-mutated kinase", "values": [
      {"measurement": "detection in fraction pulled down by Mdc1–FHA domain", "setting": "[1]", "value": "could not detect peptides"},
      {"measurement": "detection by western blot in Mdc1–FHA pull-down / co-IP", "setting": "[1]", "value": "unable to detect"}
    ]},
    {"molecule": "Chk2: DNA damage kinase", "values": [
      {"measurement": "detection in fraction pulled down by Mdc1–FHA domain", "setting": "[1]", "value": "could not detect peptides"},
      {"measurement": "detection by western blot in Mdc1–FHA pull-down / co-IP", "setting": "[1]", "value": "unable to detect"}
    ]},
    {"molecule": "DDB1- and Cul4-associated factor 1 [DCAF1]", "values": [
      {"measurement": "decrease of interaction with the MDC1–FHA domain in the presence of DNA damage", "setting": "[2]", "value": "> 2.5", "unit": "fold"}
    ]},
    {"molecule": "DNA damage binding protein 1 [DDB1]", "values": [
      {"measurement": "decrease of interaction with the MDC1–FHA domain in the presence of DNA damage", "setting": "[2]", "value": "> 2.5", "unit": "fold"}
    ]},
    {"molecule": "MDC1: endogenous Mdc1 as interaction partner of its own FHA domain", "values": [
      {"measurement": "interaction with wild-type compared to T4A FHA domain (in words)", "setting": "[3]", "value": "interacts with the wild-type fragment"}
    ]},
    {"molecule": "M-4: GST-fusion Mdc1 fragment M-4 (amino acids 531–770) (protein, UniProt Q14676 531-770, looked up, fragment, GST fusion) PGSAIIHIKKHQVSVEGTNQTDVKAVGGPAKLLVVSLEEAWPLHGDCETDAEEGTSLTASVVADVRKSQLPAEGDAGAEWAAAVLKQERAHEVGAQGGPPVAQVEQDLPISRENLTDLVVDTDTLGESTQPQREGAQVPTGREREQHVGGTKDSEDNYGDSEDLDLQATQCFLENQGLEAVQSMEDEPTQAFMLTPPQELGPSHCSFQTTGTLDEPWEVLATQPFCLRESEDSETQPFDT", "values": [
      {"measurement": "phosphorylation by ATM in vitro", "setting": "[4]", "value": "ATM only phosphorylated fragment M-1 (amino acids 1–124) and fragment M-4 (amino acids 531–770)"}
    ]},
    {"molecule": "M-1: GST-fusion Mdc1 fragment M-1 (amino acids 1–124) (protein, UniProt Q14676 1-124, looked up, fragment, GST fusion) MEDTQAIDWDVEEEEETEQSSESLRCNVEPVGRLHIFSGAHGPEKDFPLHLGKNVVGRMPDCSVALPFPSISKQHAEIEILAWDKAPILRDCGSLNGTQILRPPKVLSPGVSHRLRDQELILFA", "values": [
      {"measurement": "phosphorylation by ATM in vitro", "setting": "[4]", "value": "ATM only phosphorylated fragment M-1 (amino acids 1–124) and fragment M-4 (amino acids 531–770)"}
    ]},
    {"molecule": "M-1 T4A: M-1 point mutation altering Thr-4 to Ala (protein, UniProt Q14676 1-124, looked up, variant T4A, GST fusion) MEDAQAIDWDVEEEEETEQSSESLRCNVEPVGRLHIFSGAHGPEKDFPLHLGKNVVGRMPDCSVALPFPSISKQHAEIEILAWDKAPILRDCGSLNGTQILRPPKVLSPGVSHRLRDQELILFA", "values": [
      {"measurement": "phosphorylation by ATM in vitro", "setting": "[4]", "value": "could no longer be phosphorylated by ATM in vitro"}
    ]},
    {"molecule": "Mdc1 (1–800) R58A: FHA domain R58A mutant of Mdc1 (1–800) (protein, UniProt Q14676 1-800, looked up, variant R58A) MEDTQAIDWDVEEEEETEQSSESLRCNVEPVGRLHIFSGAHGPEKDFPLHLGKNVVGAMPDCSVALPFPSISKQHAEIEILAWDKAPILRDCGSLNGTQILRPPKVLSPGVSHRLRDQELILFADLLCQYHRLDVSLPFVSRGPLTVEETPRVQGETQPQRLLLAEDSEEEVDFLSERRMVKKSRTTSSSVIVPESDEEGHSPVLGGLGPPFAFNLNSDTDVEEGQQPATEEASSAARRGATVEAKQSEAEVVTEIQLEKDQPLVKERDNDTKVKRGAGNGVVPAGVILERSQPPGEDSDTDVDDDSRPPGRPAEVHLERAQPFGFIDSDTDAEEERIPATPVVIPMKKRKIFHGVGTRGPGAPGLAHLQESQAGSDTDVEEGKAPQAVPLEKSQASMVINSDTDDEEEVSAALTLAHLKESQPAIWNRDAEEDMPQRVVLLQRSQTTTERDSDTDVEEEELPVENREAVLKDHTKIRALVRAHSEKDQPPFGDSDDSVEADKSSPGIHLERSQASTTVDINTQVEKEVPPGSAIIHIKKHQVSVEGTNQTDVKAVGGPAKLLVVSLEEAWPLHGDCETDAEEGTSLTASVVADVRKSQLPAEGDAGAEWAAAVLKQERAHEVGAQGGPPVAQVEQDLPISRENLTDLVVDTDTLGESTQPQREGAQVPTGREREQHVGGTKDSEDNYGDSEDLDLQATQCFLENQGLEAVQSMEDEPTQAFMLTPPQELGPSHCSFQTTGTLDEPWEVLATQPFCLRESEDSETQPFDTHLEAYGPCLSPPRAIPGDQHPESPVHTEPM", "values": [
      {"measurement": "interaction of Flag-tagged with Myc-tagged Mdc1 (1–800)", "setting": "[5]", "value": "significant reduction of the interaction"}
    ]},
    {"molecule": "Mdc1 (1–800) T4A: T4A mutant of Mdc1 (1–800) (protein, UniProt Q14676 1-800, looked up, variant T4A) MEDAQAIDWDVEEEEETEQSSESLRCNVEPVGRLHIFSGAHGPEKDFPLHLGKNVVGRMPDCSVALPFPSISKQHAEIEILAWDKAPILRDCGSLNGTQILRPPKVLSPGVSHRLRDQELILFADLLCQYHRLDVSLPFVSRGPLTVEETPRVQGETQPQRLLLAEDSEEEVDFLSERRMVKKSRTTSSSVIVPESDEEGHSPVLGGLGPPFAFNLNSDTDVEEGQQPATEEASSAARRGATVEAKQSEAEVVTEIQLEKDQPLVKERDNDTKVKRGAGNGVVPAGVILERSQPPGEDSDTDVDDDSRPPGRPAEVHLERAQPFGFIDSDTDAEEERIPATPVVIPMKKRKIFHGVGTRGPGAPGLAHLQESQAGSDTDVEEGKAPQAVPLEKSQASMVINSDTDDEEEVSAALTLAHLKESQPAIWNRDAEEDMPQRVVLLQRSQTTTERDSDTDVEEEELPVENREAVLKDHTKIRALVRAHSEKDQPPFGDSDDSVEADKSSPGIHLERSQASTTVDINTQVEKEVPPGSAIIHIKKHQVSVEGTNQTDVKAVGGPAKLLVVSLEEAWPLHGDCETDAEEGTSLTASVVADVRKSQLPAEGDAGAEWAAAVLKQERAHEVGAQGGPPVAQVEQDLPISRENLTDLVVDTDTLGESTQPQREGAQVPTGREREQHVGGTKDSEDNYGDSEDLDLQATQCFLENQGLEAVQSMEDEPTQAFMLTPPQELGPSHCSFQTTGTLDEPWEVLATQPFCLRESEDSETQPFDTHLEAYGPCLSPPRAIPGDQHPESPVHTEPM", "values": [
      {"measurement": "interaction of Flag-tagged with Myc-tagged Mdc1 (1–800)", "setting": "[5]", "value": "significant reduction of the interaction"}
    ]},
    {"molecule": "Mdc1 (1–800) concomitant mutation of both the FHA domain and Thr-4: T4A/R58A mutant of Mdc1 (1–800) (protein, UniProt Q14676 1-800, looked up, variant T4A R58A) MEDAQAIDWDVEEEEETEQSSESLRCNVEPVGRLHIFSGAHGPEKDFPLHLGKNVVGAMPDCSVALPFPSISKQHAEIEILAWDKAPILRDCGSLNGTQILRPPKVLSPGVSHRLRDQELILFADLLCQYHRLDVSLPFVSRGPLTVEETPRVQGETQPQRLLLAEDSEEEVDFLSERRMVKKSRTTSSSVIVPESDEEGHSPVLGGLGPPFAFNLNSDTDVEEGQQPATEEASSAARRGATVEAKQSEAEVVTEIQLEKDQPLVKERDNDTKVKRGAGNGVVPAGVILERSQPPGEDSDTDVDDDSRPPGRPAEVHLERAQPFGFIDSDTDAEEERIPATPVVIPMKKRKIFHGVGTRGPGAPGLAHLQESQAGSDTDVEEGKAPQAVPLEKSQASMVINSDTDDEEEVSAALTLAHLKESQPAIWNRDAEEDMPQRVVLLQRSQTTTERDSDTDVEEEELPVENREAVLKDHTKIRALVRAHSEKDQPPFGDSDDSVEADKSSPGIHLERSQASTTVDINTQVEKEVPPGSAIIHIKKHQVSVEGTNQTDVKAVGGPAKLLVVSLEEAWPLHGDCETDAEEGTSLTASVVADVRKSQLPAEGDAGAEWAAAVLKQERAHEVGAQGGPPVAQVEQDLPISRENLTDLVVDTDTLGESTQPQREGAQVPTGREREQHVGGTKDSEDNYGDSEDLDLQATQCFLENQGLEAVQSMEDEPTQAFMLTPPQELGPSHCSFQTTGTLDEPWEVLATQPFCLRESEDSETQPFDTHLEAYGPCLSPPRAIPGDQHPESPVHTEPM", "values": [
      {"measurement": "interaction of Flag-tagged with Myc-tagged Mdc1 (1–800)", "setting": "[5]", "value": "complete loss of binding"}
    ]},
    {"molecule": "Rad51: repair protein (protein) MAMQMQLEANADTSVEEESFGPQPISRLEQCGINANDVKKLEEAGFHTVEAVAYAPKKELINIKGISEAKADKILAEAAKLVPMGFTTATEFHQRRSEIIQITTGSKELDKLLQGGIETGSITEMFGEFRTGKTQICHTLAVTCQLPIDRGGGEGKAMYIDTEGTFRPERLLAVAERYGLSGSDVLDNVAYARAFNTDHQTQLLYQASAMMVESRYALLIVDSATALYRTDYSGRGELSARQMHLARFLRMLLRLADEFGVAVVITNQVVAQVDGAAMFAADPKKPIGGNIIAHASTTRLYLRKGRGETRICKIYDSPCLPEAEAMFAINADGVGDAKD", "values": [
      {"measurement": "detection in fraction pulled down by Mdc1–FHA domain", "setting": "[1]", "value": "could not detect peptides"}
    ]},
    {"molecule": "Mdc1-FHA domain: C-terminally Strep-tagged Mdc1-FHA domain (amino acids 1–154) (protein, left off: GST, end not stated, cleaved) NVEPVGRLHIFSGAHGPEKDFPLHLGKNVVGRMPDCSVALPFPSISKQHAEIEILAWDKAPILRDCGSLNGTQILRPPKVLSPGVSHRLRDQELILFADLLCQYHRLDVSLP", "values": [
      {"measurement": "Thr-98 phosphorylation", "setting": "[6]; MS of tryptic peptide", "value": "no phosphorylated form was evident"},
      {"measurement": "occupancy rate of phosphorylated Thr-4, after irradiation", "setting": "[6]; SILAC and extracted ion chromatogram quantitation, after irradiation", "value": 61.5, "unit": "%"},
      {"measurement": "occupancy rate of phosphorylated Thr-4, before irradiation", "setting": "[6]; SILAC and extracted ion chromatogram quantitation, not irradiated", "value": 18.6, "unit": "%"}
    ]}
  ]
}
